Measured values pooled from the literature.
Compare with care: the assays were run in different laboratories.
CDK4: Cyclin-dependent kinase 4 (CDK4, Homo sapiens, UniProt P11802)
CDK4 with cyclin D3: Cyclin-dependent kinase 4, with cyclin D3 (CDK4, Homo sapiens, UniProt P11802)
CDK4 with cyclin D1: Cyclin-dependent kinase 4, with cyclin D1 (CDK4, Homo sapiens, UniProt P11802)

| SMILES | target | read-out | mode | technique | tested at | endpoint | value |
| --- | --- | --- | --- | --- | --- | --- | --- |
| CCCCC(=O)Nc1ccc(-c2ccc3ncn(CCC)c(=O)c3c2)cn1 | CDK4 | binding | – | competition with immobilised ligand | 0.5 µM | remaining binding | 100% |
| CC#CC(=O)N1CCC[C@H]1c1nc(-c2ccc(C(=O)Nc3ccccn3)cc2)c2c(N)nccn12 | CDK4 with cyclin D3 | enzyme activity | inhibitor | – | 1 µM | inhibition | 0% |
| CC(C)S(=O)(=O)c1ccc2nccc(Nc3ccc4sc(C5CCCC5)nc4c3)c2c1 | CDK4 with cyclin D3 | enzyme activity | inhibitor | – | 1 µM | activity vs control | 102% |
| C1=C/COCc2cc(ccc2OCCN2CCCC2)Nc2nccc(n2)-c2cccc(c2)COC/1 | CDK4 with cyclin D3 | binding | – | – | 0.1 µM | remaining binding | 25% |
| Cc1cc(O)c(-c2ccc([C@@H](C)CN(C)C)cc2)c2c1[nH]c(=O)c1sccc12 | CDK4 | enzyme activity | inhibitor | – | 0.1 µM | inhibition | 4.95% |
| CN1CCN(C(=O)c2ccc(NC(=O)Nc3ccc(N(C)c4ccnc(Nc5ccc(CS(C)(=O)=O)cc5)n4)cc3)cc2)CC1 | CDK4 | binding | – | – | 1 µM | remaining binding | 83% |
| CNS(=O)(=O)c1ccc(Nc2ncc(C(F)(F)F)c(N3CCC[C@](C)(O)C3)n2)c(C)c1 | CDK4 with cyclin D1 | binding | – | competition with immobilised ligand | 1 µM | remaining binding | 46% |
| COc1ccc2[nH]c3c4[nH]c5ccc(OC)cc5c4c4c(c3c2c1)C(=O)NC4=O | CDK4 with cyclin D1 | binding | – | – | 1 µM | remaining binding | 82% |
| C=CC(=O)N1CCC([C@@H]2CCNc3c(C(N)=O)c(-c4ccc(Oc5ccccc5)cc4)nn32)CC1 | CDK4 with cyclin D3 | enzyme activity | inhibitor | – | 1 µM | inhibition | 0% |
| C[C@]1(O)CCCN(c2nc(Nc3ccc(S(=O)(=O)N[C@H]4CC[C@H](CN5CCN(c6ccc(C7CCC(=O)NC7=O)cc6F)CC5)CC4)cc3Cl)ncc2C(F)(F)F)C1 (stereo partly drawn) | CDK4 | binding | – | competition with immobilised ligand | 1 µM | remaining binding | 93% |
| CO[C@@H]1[C@H](N(C)C(=O)c2ccccc2)C[C@H]2O[C@]1(C)n1c3ccccc3c3c4c(c5c6ccccc6n2c5c31)C(=O)NC4 | CDK4 with cyclin D3 | enzyme activity | inhibitor | – | 1 µM | inhibition | 2% |
| C[C@]1(O)CCCN(c2nc(Nc3ccc(S(=O)(=O)N[C@H]4CC[C@H](CN5CCN(c6ccc(C7CCC(=O)NC7=O)cc6F)CC5)CC4)cc3F)ncc2C(F)(F)F)C1 (stereo partly drawn) | CDK4 with cyclin D1 | binding | – | competition with immobilised ligand | 1 µM | remaining binding | 97% |
